Test system: VCaP
Test: Antiproliferative activity against human VCaP cells assessed as reduction in cell viability after 6 days by CellTiter-Glo assay
Type: functional
Details: 144 h, time 6 day
Procedure, shortened: (§1)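 LNCaP seeded at 1.5 × 10³ and VCaP at 4 × 10³ cells per well in 96-well plates. Cells grown in IMDM with 10% FBS and antibiotic-antimycotic at 37 °C, 5% CO2, with DMSO as vehicle. IC50 from nonlinear regression of log(inhibitor) versus response.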

Row | SMILES | CC50 [µM]
1 | CC1(C)[C@H](NC(=O)c2ccc(N3CCN(CCOC4CCN(C(=O)COc5ccc6nnn(C7CCC(=O)NC7=O)c(=O)c6c5)CC4)CC3)cc2)C(C)(C)[C@H]1Oc1ccc(C#N)c(Cl)c1 (stereo partly specified) | 0.141

Test system: LNCaP
Test: Antiproliferative activity against human LNCaP cells assessed as reduction in cell viability after 6 days by CellTiter-Glo assay
Type: functional
Details: 144 h, time 6 day
Procedure, shortened: as §1

Row | SMILES | CC50 [µM]
2 | CC1(C)[C@H](NC(=O)c2ccc(N3CCN(C4CC5(CCN(c6cccc7nnn(C8CCC(=O)NC8=O)c(=O)c67)CC5)C4)CC3)cc2)C(C)(C)[C@H]1Oc1ccc(C#N)c(Cl)c1 (stereo partly specified) | 13.4
3 | CC1(C)[C@H](NC(=O)c2ccc(N3CCN(CC4CCN(C(=O)COc5ccc6nnn(C7CCC(=O)NC7=O)c(=O)c6c5)CC4)CC3)cc2)C(C)(C)[C@H]1Oc1ccc(C#N)c(Cl)c1 (stereo partly specified) | 0.804
4 | CC1(C)[C@H](NC(=O)c2ccc(N3CCN(CC4CCN(c5cccc6nnn(C7CCC(=O)NC7=O)c(=O)c56)CC4)CC3)cc2)C(C)(C)[C@H]1Oc1ccc(C#N)c(Cl)c1 (stereo partly specified) | 0.613
5 | CC1(C)[C@H](NC(=O)c2ccc(N3CCN(CCOC4CCN(C(=O)COc5ccc6nnn(C7CCC(=O)NC7=O)c(=O)c6c5)CC4)CC3)cc2)C(C)(C)[C@H]1Oc1ccc(C#N)c(Cl)c1 (stereo partly specified) | 1.3

Biological target: T1, Protein cereblon/Androgen receptor (Homo sapiens, UniProt P10275+Q96SW2)
T1 sequence (P10275 whole entry, looked up): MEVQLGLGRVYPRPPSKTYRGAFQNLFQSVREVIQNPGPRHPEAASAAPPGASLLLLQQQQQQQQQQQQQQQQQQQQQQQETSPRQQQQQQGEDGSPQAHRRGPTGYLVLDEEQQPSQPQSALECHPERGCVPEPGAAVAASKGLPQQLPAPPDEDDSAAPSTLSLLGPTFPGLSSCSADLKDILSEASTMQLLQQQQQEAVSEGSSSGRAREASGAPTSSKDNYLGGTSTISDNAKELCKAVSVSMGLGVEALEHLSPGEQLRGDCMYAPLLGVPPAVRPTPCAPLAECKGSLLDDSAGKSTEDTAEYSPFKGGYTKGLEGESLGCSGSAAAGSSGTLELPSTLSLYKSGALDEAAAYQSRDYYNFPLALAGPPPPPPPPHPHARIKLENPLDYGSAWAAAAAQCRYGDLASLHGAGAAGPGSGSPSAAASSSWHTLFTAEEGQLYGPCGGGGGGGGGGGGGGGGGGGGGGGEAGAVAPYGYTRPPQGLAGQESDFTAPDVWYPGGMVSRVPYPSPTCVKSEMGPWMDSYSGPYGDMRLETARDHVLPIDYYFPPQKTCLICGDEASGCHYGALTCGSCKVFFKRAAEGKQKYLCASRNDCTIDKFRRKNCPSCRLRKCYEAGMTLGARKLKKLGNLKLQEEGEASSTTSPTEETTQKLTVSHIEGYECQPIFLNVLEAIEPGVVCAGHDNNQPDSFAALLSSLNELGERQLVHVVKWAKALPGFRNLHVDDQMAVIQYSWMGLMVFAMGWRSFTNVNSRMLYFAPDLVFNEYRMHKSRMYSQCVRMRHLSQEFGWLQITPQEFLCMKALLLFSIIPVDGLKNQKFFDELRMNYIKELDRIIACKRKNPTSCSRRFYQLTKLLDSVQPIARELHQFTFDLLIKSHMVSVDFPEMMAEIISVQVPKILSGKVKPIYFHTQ
T1 sequence (Q96SW2 whole entry, looked up): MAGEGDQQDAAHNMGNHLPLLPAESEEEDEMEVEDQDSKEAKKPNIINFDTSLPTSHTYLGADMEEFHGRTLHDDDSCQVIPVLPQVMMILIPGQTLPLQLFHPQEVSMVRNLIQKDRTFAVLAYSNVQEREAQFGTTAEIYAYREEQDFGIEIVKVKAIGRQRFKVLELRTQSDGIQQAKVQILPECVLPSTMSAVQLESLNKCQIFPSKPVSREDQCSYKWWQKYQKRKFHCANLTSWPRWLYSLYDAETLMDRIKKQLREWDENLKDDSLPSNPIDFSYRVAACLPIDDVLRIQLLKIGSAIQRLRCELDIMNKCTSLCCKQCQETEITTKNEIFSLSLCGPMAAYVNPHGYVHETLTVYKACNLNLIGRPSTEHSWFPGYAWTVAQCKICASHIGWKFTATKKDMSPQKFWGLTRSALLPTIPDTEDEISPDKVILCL
Test: Protac activity at CRBN/AR in human LNCaP cells assessed as AR degradation at 0.1 uM by western blotting analysis relative to control
Type: cell-based
Details: not given
Procedure, shortened: (§2)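 LNCaP (IMDM) or 22RV1 (RPMI 1640) cells with 10% FBS at 37 °C, 5% CO2, treated with DMSO vehicle as control. Cells lysed in RIPA buffer (50 mM Tris-HCl pH 7.5, 150 mM NaCl, 1% Triton X-100, 0.1% SDS, 0.5% deoxycholate, protease inhibitors). Protein quantified by Bradford assay. Immunoblotted for AR with tubulin as loading control, HRP chemiluminescence detection.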

Row | Activity [%] | SMILES
6 | 0 | CC1(C)[C@H](NC(=O)c2ccc(N3CCN(C4CC5(CCN(c6cccc7nnn(C8CCC(=O)NC8=O)c(=O)c67)CC5)C4)CC3)cc2)C(C)(C)[C@H]1Oc1ccc(C#N)c(Cl)c1 (stereo partly specified)
7 | 89 | CC1(C)[C@H](NC(=O)c2ccc(N3CCN(CC4CCN(C(=O)COc5ccc6nnn(C7CCC(=O)NC7=O)c(=O)c6c5)CC4)CC3)cc2)C(C)(C)[C@H]1Oc1ccc(C#N)c(Cl)c1 (stereo partly specified)
8 | 28 | CC1(C)[C@H](NC(=O)c2ccc(N3CCN(CC4CCN(c5ccc6c(=O)n(C7CCC(=O)NC7=O)nnc6c5)CC4)CC3)cc2)C(C)(C)[C@H]1Oc1ccc(C#N)c(Cl)c1 (stereo partly specified)
9 | 15 | CC1(C)[C@H](NC(=O)c2ccc(N3CCN(CC4CCN(c5cccc6nnn(C7CCC(=O)NC7=O)c(=O)c56)CC4)CC3)cc2)C(C)(C)[C@H]1Oc1ccc(C#N)c(Cl)c1 (stereo partly specified)
10 | 86 | CC1(C)[C@H](NC(=O)c2ccc(N3CCN(CCOC4CCN(C(=O)COc5ccc6nnn(C7CCC(=O)NC7=O)c(=O)c6c5)CC4)CC3)cc2)C(C)(C)[C@H]1Oc1ccc(C#N)c(Cl)c1 (stereo partly specified)

Test system: not listed separately
Test: Metabolic stability in mouse liver microsomes assessed as compound remaining at 1 uM after 30 mins in presence of NADPH-regenerating system
Type: ADME, Microsome
Details: read-out: Stabilty
Procedure, shortened: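 Mouse liver microsomes at 0.5 mg protein/mL in 100 mM PBS, pH 7.4. Reaction started with NADPH-regenerating solution (1.3 mM NADP+, 3.3 mM glucose-6-phosphate, 0.4 U/mL G6PDH, 3.3 mM MgCl2). Incubated 30 min at 37 °C, stopped with ice-cold acetonitrile, centrifuged. Percent remaining reported as mean ± SD, n = 3.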

Row | SMILES | remaining at 0.5 h, 1 µM [%]
11 | O=C1CC2(CCCC2)CC(=O)N1CCCCN1CCN(c2ncccn2)CC1 [BUSPIRONE] | 0.03

Biological target: T1, Protein cereblon/Androgen receptor
Test: Protac activity at CRBN/AR in human LNCaP cells assessed as AR degradation at 1 uM by Western blotting analysis relative to control
Type: cell-based
Details: not given
Procedure, shortened: as §2

Row | Activity [%] | SMILES
12 | 26 | CC1(C)[C@H](NC(=O)c2ccc(N3CCN(C4CC5(CCN(c6cccc7nnn(C8CCC(=O)NC8=O)c(=O)c67)CC5)C4)CC3)cc2)C(C)(C)[C@H]1Oc1ccc(C#N)c(Cl)c1 (stereo partly specified)
13 | 40 | CC1(C)[C@H](NC(=O)c2ccc(N3CCN(CC4CCN(C(=O)COc5ccc6nnn(C7CCC(=O)NC7=O)c(=O)c6c5)CC4)CC3)cc2)C(C)(C)[C@H]1Oc1ccc(C#N)c(Cl)c1 (stereo partly specified)
14 | 60 | CC1(C)[C@H](NC(=O)c2ccc(N3CCN(CC4CCN(c5ccc6c(=O)n(C7CCC(=O)NC7=O)nnc6c5)CC4)CC3)cc2)C(C)(C)[C@H]1Oc1ccc(C#N)c(Cl)c1 (stereo partly specified)
15 | 77 | CC1(C)[C@H](NC(=O)c2ccc(N3CCN(CC4CCN(c5cccc6nnn(C7CCC(=O)NC7=O)c(=O)c56)CC4)CC3)cc2)C(C)(C)[C@H]1Oc1ccc(C#N)c(Cl)c1 (stereo partly specified)
16 | 98 | CC1(C)[C@H](NC(=O)c2ccc(N3CCN(CCOC4CCN(C(=O)COc5ccc6nnn(C7CCC(=O)NC7=O)c(=O)c6c5)CC4)CC3)cc2)C(C)(C)[C@H]1Oc1ccc(C#N)c(Cl)c1 (stereo partly specified)

Biological target: T1, Protein cereblon/Androgen receptor
Test: Protac activity at CRBN/AR in human LNCaP cells assessed as AR degradation at 10 uM by Western blotting analysis relative to control
Type: cell-based
Details: not given
Procedure, shortened: as §2

Row | Activity [%] | SMILES
17 | 71 | CC1(C)[C@H](NC(=O)c2ccc(N3CCN(C4CC5(CCN(c6cccc7nnn(C8CCC(=O)NC8=O)c(=O)c67)CC5)C4)CC3)cc2)C(C)(C)[C@H]1Oc1ccc(C#N)c(Cl)c1 (stereo partly specified)
18 | 51 | CC1(C)[C@H](NC(=O)c2ccc(N3CCN(CC4CCN(C(=O)COc5ccc6nnn(C7CCC(=O)NC7=O)c(=O)c6c5)CC4)CC3)cc2)C(C)(C)[C@H]1Oc1ccc(C#N)c(Cl)c1 (stereo partly specified)
19 | 83 | CC1(C)[C@H](NC(=O)c2ccc(N3CCN(CC4CCN(c5ccc6c(=O)n(C7CCC(=O)NC7=O)nnc6c5)CC4)CC3)cc2)C(C)(C)[C@H]1Oc1ccc(C#N)c(Cl)c1 (stereo partly specified)
20 | 78 | CC1(C)[C@H](NC(=O)c2ccc(N3CCN(CC4CCN(c5cccc6nnn(C7CCC(=O)NC7=O)c(=O)c56)CC4)CC3)cc2)C(C)(C)[C@H]1Oc1ccc(C#N)c(Cl)c1 (stereo partly specified)
21 | 94 | CC1(C)[C@H](NC(=O)c2ccc(N3CCN(CCOC4CCN(C(=O)COc5ccc6nnn(C7CCC(=O)NC7=O)c(=O)c6c5)CC4)CC3)cc2)C(C)(C)[C@H]1Oc1ccc(C#N)c(Cl)c1 (stereo partly specified)

Source: ChEMBL document CHEMBL4706590, “Design and characterization of cereblon-mediated androgen receptor proteolysis-targeting chimeras” (Eur J Med Chem, 2020)
